From ChEMBL document CHEMBL2375226, “Bivalent angiotensin II suppresses oxidative stress-induced hyper-responsiveness of angiotensin II receptor type I” (Eur J Med Chem, 2013)
Calls of active or inactive are those of the source. The rule behind the calls is not given here.

How the values were obtained:
HEK293 [1] = experiment: Stimulation of EGFP-tagged rat AT1 receptor expressed in HEK cells assessed as increase in cluster density value at 5 nM under H2O2-induced oxidative stress condition by image correlation spectroscopic analysis; type: cell-based
Summary of the method: (§1)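 HEK cells expressing EGFP-tagged AT₁R were plated at 1.5 × 10⁵ cells per glass-bottom dish. Where stated, cells were pre-treated with H₂O₂ for 3 h. Cell surfaces were imaged before and after 5 nM monovalent Ang II (or a 5 nM total 1:1 mixture) or 2.5 nM bivalent peptide. Imaging used a 488 nm laser and a 60× oil objective. Image correlation spectroscopy gave mean fluorescence intensity, cluster density and degree of aggregation versus unstimulated baseline.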

HEK293 [2] = experiment: Stimulation of EGFP-tagged rat AT1 receptor expressed in HEK cells assessed as increase in mean fluorescence intensity at 5 nM under non-oxidative condition by image correlation spectroscopic analysis relative to control; type: cell-based; summary of the method: as §1
HEK293 [3] = experiment: Stimulation of EGFP-tagged rat AT1 receptor expressed in HEK cells assessed as increase in degree of aggregation at 5 nM under H2O2-induced oxidative stress condition by image correlation spectroscopic analysis; type: cell-based; summary of the method: as §1
HEK293 [4] = experiment: Stimulation of EGFP-tagged rat AT1 receptor expressed in HEK cells assessed as increase in degree of aggregation at 5 nM under non-oxidative condition by image correlation spectroscopic analysis; type: cell-based; summary of the method: as §1
HEK293 [5] = experiment: Stimulation of EGFP-tagged rat AT1 receptor expressed in HEK cells assessed as increase in intracellular calcium level at 5 nM after 3 mins under H2O2-induced oxidative stress condition by fluorimetric assay; type: cell-based
Summary of the method: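 Before the Indo1-AM [Ca²⁺]i assay, AT₁R-HEK cells were exposed to H₂O₂ for 3 h to impose oxidative stress. They were then stimulated with 5 nM peptide, based on Ang II equivalents. Ratiometric emission at 405/490 nm (ex 338 nm) was monitored for 3 min after ligand addition. Ca²⁺ was derived by Kd-based calibration against EGTA and ionomycin ratios.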

HEK293 [6] = experiment: Stimulation of EGFP-tagged rat AT1 receptor expressed in HEK cells assessed as increase in cluster density value at 5 nM under non-oxidative condition by image correlation spectroscopic analysis relative to control; type: cell-based; summary of the method: as §1
HEK293 [7] = experiment: Stimulation of EGFP-tagged rat AT1 receptor expressed in HEK cells assessed as increase in mean fluorescence intensity at 5 nM under H2O2-induced oxidative stress condition by image correlation spectroscopic analysis relative to control; type: cell-based; summary of the method: as §1
HEK293 [8] = experiment: Stimulation of EGFP-tagged rat AT1 receptor expressed in HEK cells assessed as increase in degree of aggregation at 2.5 nM under non-oxidative condition by image correlation spectroscopic analysis; type: cell-based; summary of the method: as §1
HEK293 [9] = experiment: Stimulation of EGFP-tagged rat AT1 receptor expressed in HEK cells assessed as change in cluster density value at 2.5 nM under non-oxidative condition by image correlation spectroscopic analysis relative to control; type: cell-based; summary of the method: as §1
HEK293 [10] = experiment: Stimulation of EGFP-tagged rat AT1 receptor expressed in HEK cells assessed as increase in degree of aggregation at 2.5 nM under H2O2-induced oxidative stress condition by image correlation spectroscopic analysis; type: cell-based; summary of the method: as §1
HEK293 [11] = experiment: Stimulation of EGFP-tagged rat AT1 receptor expressed in HEK cells assessed as increase in intracellular calcium level at 5 nM after 3 mins under H2O2-induced oxidative stress condition by fluorimetric assay
HEK293 [12] = experiment: Stimulation of EGFP-tagged rat AT1 receptor expressed in HEK cells assessed as decrease in cluster density value at 2.5 nM under H2O2-induced oxidative stress condition by image correlation spectroscopic analysis; type: cell-based; summary of the method: as §1
HEK293 [13] = experiment: Stimulation of EGFP-tagged rat AT1 receptor expressed in HEK cells assessed as increase in intracellular calcium level at 10 nM after 3 mins by fluorimetric assay

Structure (SMILES): CC[C@H](C)[C@H](NC(=O)[C@H](Cc1ccc(O)cc1)NC(=O)[C@@H](NC(=O)[C@H](CCCNC(=N)N)NC(=O)[C@@H](N)CC(=O)O)C(C)C)C(=O)N[C@@H](Cc1cnc[nH]1)C(=O)N1CCC[C@H]1C(=O)N[C@@H](Cc1ccccc1)C(=O)O
- Activity (HEK293 [1]): Active
- Activity (HEK293 [2]): Active
- Activity (HEK293 [3]): Active
- Activity (HEK293 [4]): inactive
- Activity (HEK293 [5]): Active
- Activity (HEK293 [6]): Active
- Activity (HEK293 [7]): Active

Structure (SMILES): CC[C@H](C)[C@H](NC(=O)[C@H](Cc1ccc(O)cc1)NC(=O)[C@@H](NC(=O)[C@H](CCCNC(=N)N)NC(=O)[C@H](CC(=O)O)NC(=O)CCCCCNc1c(N[C@@H](CC(=O)O)C(=O)N[C@@H](CCCNC(=N)N)C(=O)N[C@H](C(=O)N[C@@H](Cc2ccc(O)cc2)C(=O)N[C@H](C(=O)N[C@@H](Cc2cnc[nH]2)C(=O)N2CCC[C@H]2C(=O)N[C@@H](Cc2ccccc2)C(=O)O)[C@@H](C)CC)C(C)C)c(=O)c1=O)C(C)C)C(=O)N[C@@H](Cc1cnc[nH]1)C(=O)N1CCC[C@H]1C(=O)N[C@@H](Cc1ccccc1)C(=O)O
- Activity (HEK293 [8]): Active
- Activity (HEK293 [9]): inactive
- Activity (HEK293 [10]): Active
- Activity (HEK293 [11]): Active
- Activity (HEK293 [12]): inactive

Structure (SMILES): CC[C@H](C)[C@H](NC(=O)[C@H](Cc1ccc(O)cc1)NC(=O)[C@@H](NC(=O)[C@H](CCCNC(=N)N)NC(=O)[C@H](CC(=O)O)NC(=O)CCCCCNc1c(OC)c(=O)c1=O)C(C)C)C(=O)N[C@@H](Cc1cnc[nH]1)C(=O)N1CCC[C@H]1C(=O)N[C@@H](Cc1ccccc1)C(=O)O
- Activity (HEK293 [13]): Active
